# Laboratory results as given in ChEMBL document CHEMBL1154651, “Lead optimization of COX-2 inhibitor nimesulide analogs to overcome aromatase inhibitor resistance in breast cancer cells” (Bioorg Med Chem Lett, 2009).
# Assay: Cytotoxicity against human LTEDaro cells after 72 hrs by MTT assay
# Type: functional, cell-based
# Procedure, shortened: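 LTEDaro cells (long-term estrogen-deprived MCF-7aro) seeded in custom medium for 24 h, then exposed to a range of concentrations in DMSO (final ≤0.1%) for 72 h, with vehicle-matched DMSO controls. Medium then replaced with 0.5 mg/ml MTT for 2 h at 37°C in CO2 incubator; formazan dissolved in DMSO and read at 570 nm; triplicates.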
row,SMILES,IC50 [µM]
1,Cc1ccc(C)c(COc2cc(NC(=O)Cc3cccnc3)ccc2N(C)S(C)(=O)=O)c1,1.69
2,CC(C)c1ccc(COc2cc(NC(=O)Cc3cccnc3)ccc2N(C)S(C)(=O)=O)cc1,8.26
3,Cc1cc(C)c(COc2cc(NC(=O)C3CCCCC3)ccc2N(C)S(C)(=O)=O)c(C)c1,18.5
4,CC(C)c1ccc(COc2cc(NC(=O)Cc3ccncc3)ccc2N(C)S(C)(=O)=O)cc1,11.5
5,Cc1ccc(C)c(COc2cc(NC(=O)Cc3ccncc3)ccc2N(C)S(C)(=O)=O)c1,2.37
6,CCCCCCOc1cc(NC(=O)c2ccccc2)ccc1N(C)S(C)(=O)=O,12
7,Cc1cc(C)c(COc2cc(NC(=O)Cc3cccnc3)ccc2N(C)S(C)(=O)=O)c(C)c1,10.4
8,Cc1cc(C)c(COc2cc(NC(=O)Cc3ccncc3)ccc2N(C)S(C)(=O)=O)c(C)c1,13.2
9,CN(c1ccc(NC(=O)Cc2ccncc2)cc1OCc1cc(Cl)ccc1Cl)S(C)(=O)=O,7.64
10,Cc1ccc(C)c(COc2cc(NC(=O)Cc3ccccn3)ccc2N(C)S(C)(=O)=O)c1,174
11,Cc1cccc(COc2cc(NC(=O)C3CCCCC3)ccc2N(C)S(C)(=O)=O)c1,44.2
12,CN(c1ccc(NC(=O)Cc2cccnc2)cc1OCc1cc(Cl)ccc1Cl)S(C)(=O)=O,14.1
13,Cc1cccc(C)c1COc1cc(NC(=O)c2ccccc2)ccc1N(C)S(C)(=O)=O,16.2
14,Cc1cccc(COc2cc(NC(=O)c3ccccc3)ccc2N(C)S(C)(=O)=O)c1,16.1
15,Cc1cccc(COc2cc(NC(=O)Cc3ccccn3)ccc2N(C)S(C)(=O)=O)c1,14.9
16,Cc1cccc(C)c1COc1cc(NC(=O)C2CCCCC2)ccc1N(C)S(C)(=O)=O,39.4
17,CCCCCCOc1cc(NC(=O)Cc2ccncc2)ccc1N(C)S(C)(=O)=O,9.56
18,CC(C)c1ccc(COc2cc(NC(=O)C3CCCCC3)ccc2N(C)S(C)(=O)=O)cc1,16.1
19,Cc1cccc(C)c1COc1cc(NC(=O)Cc2cccnc2)ccc1N(C)S(C)(=O)=O,22.5
20,Cc1ccccc1COc1cc(NC(=O)c2ccccc2)ccc1N(C)S(C)(=O)=O,176

row,SMILES,IC50 [µM]
1,Cc1cccc(C)c1COc1cc(NC(=O)Cc2ccncc2)ccc1N(C)S(C)(=O)=O,19.9
2,CC(C)c1ccc(COc2cc(NC(=O)Cc3ccccn3)ccc2N(C)S(C)(=O)=O)cc1,11.4
3,Cc1ccc(C)c(COc2cc(NC(=O)c3ccccc3)ccc2N(C)S(C)(=O)=O)c1,4.68
4,Cc1ccccc1COc1cc(NC(=O)C2CCCCC2)ccc1N(C)S(C)(=O)=O,28.5
5,Cc1cccc(COc2cc(NC(=O)Cc3cccnc3)ccc2N(C)S(C)(=O)=O)c1,93.6
6,Cc1ccccc1COc1cc(NC(=O)Cc2ccncc2)ccc1N(C)S(C)(=O)=O,11.8
7,CN(c1ccc(NC(=O)C2CCCCC2)cc1OCc1cc(Cl)ccc1Cl)S(C)(=O)=O,1
8,CS(=O)(=O)Nc1ccc([N+](=O)[O-])cc1Oc1ccccc1 [NIMESULIDE],173
9,Cc1cccc(C)c1COc1cc(NC(=O)Cc2ccccn2)ccc1N(C)S(C)(=O)=O,41.4
10,CN(c1ccc(NC(=O)c2ccccc2)cc1OCc1cc(Cl)ccc1Cl)S(C)(=O)=O,2.15
11,Cc1cccc(COc2cc(NC(=O)Cc3ccncc3)ccc2N(C)S(C)(=O)=O)c1,16.1
12,Cc1ccccc1COc1cc(NC(=O)Cc2ccccn2)ccc1N(C)S(C)(=O)=O,93.9
13,CCCCCCOc1cc(NC(=O)C2CCCCC2)ccc1N(C)S(C)(=O)=O,6.98
14,CN(c1ccc(NC(=O)Cc2ccccn2)cc1OCc1cc(Cl)ccc1Cl)S(C)(=O)=O,23.6
15,Cc1cc(C)c(COc2cc(NC(=O)c3ccccc3)ccc2N(C)S(C)(=O)=O)c(C)c1,10.3
16,CCCCCCOc1cc(NC(=O)Cc2ccccn2)ccc1N(C)S(C)(=O)=O,7.68
17,Cc1cc(C)c(COc2cc(NC(=O)Cc3ccccn3)ccc2N(C)S(C)(=O)=O)c(C)c1,51.3
18,Cc1ccccc1COc1cc(NC(=O)Cc2cccnc2)ccc1N(C)S(C)(=O)=O,71.5
19,CC(C)c1ccc(COc2cc(NC(=O)c3ccccc3)ccc2N(C)S(C)(=O)=O)cc1,7.93
20,CCCCCCOc1cc(NC(=O)Cc2cccnc2)ccc1N(C)S(C)(=O)=O,12.1
